Assay results published in ChEMBL document CHEMBL1773015, “2-Arylbenzothiazole, benzoxazole and benzimidazole derivatives as fluorogenic substrates for the detection of nitroreductase and aminopeptidase activity in clinically important bacteria” (Bioorg Med Chem, 2011).
Active and inactive are the calls of the source. No cut-off for these calls is given here.

How the values were obtained:
Escherichia coli [1] = assay: Binding affinity to Escherichia coli NCTC 10418 nitroreductase assessed as fluorescent colonies after 24 hrs by fluorescence staining
Outline: (§1)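 Columbia agar plates contained substrate at a final 100 mg/L, added from a 1-methyl-2-pyrrolidone solution to molten agar at 50 °C. Inoculum was a 10⁸ CFU/mL suspension in 0.85% saline, spread for single colonies, then incubated at 37 °C in air for 24 h. Colony fluorescence under UV light (365 nm) was graded as strong, moderate, weak or none, with colour noted.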

Serratia marcescens [2] = assay: Binding affinity to Serratia marcescens NCTC 10211 nitroreductase assessed as fluorescent colonies after 24 hrs by fluorescence staining; outline: as §1
Enterococcus faecalis = assay: Binding affinity to Enterococcus faecalis NCTC 775 nitroreductase assessed as fluorescent colonies after 24 hrs by fluorescence staining; outline: as §1
Streptococcus pyogenes = assay: Binding affinity to Streptococcus pyogenes NCTC 8306 nitroreductase assessed as fluorescent colonies after 24 hrs by fluorescence staining; outline: as §1
Listeria monocytogenes = assay: Binding affinity to Listeria monocytogenes NCTC 11994 nitroreductase assessed as fluorescent colonies after 24 hrs by fluorescence staining; outline: as §1
Pseudomonas aeruginosa [3] = assay: Binding affinity to Pseudomonas aeruginosa NCTC 10662 nitroreductase assessed as fluorescent colonies after 24 hrs by fluorescence staining; outline: as §1
Morganella morganii [4] = assay: Binding affinity to Morganella morganii WS 462403 nitroreductase assessed as fluorescent colonies after 24 hrs by fluorescence staining; outline: as §1
Enterobacter cloacae [5] = assay: Binding affinity to Enterobacter cloacae NCTC 11936 nitroreductase assessed as fluorescent colonies after 24 hrs by fluorescence staining; outline: as §1
Providencia rettgeri [6] = assay: Binding affinity to Providencia rettgeri NCTC 7475 nitroreductase assessed as fluorescent colonies after 24 hrs by fluorescence staining; outline: as §1
[7] = system: Staphylococcus epidermidis; assay: Binding affinity to Staphylococcus epidermidis NCTC 11047 nitroreductase assessed as fluorescent colonies after 24 hrs by fluorescence staining; outline: as §1
Staphylococcus aureus [8] = assay: Binding affinity to Staphylococcus aureus NCTC 6571 nitroreductase assessed as fluorescent colonies after 24 hrs by fluorescence staining; outline: as §1
Staphylococcus aureus [9] = assay: Binding affinity to Staphylococcus aureus (MRSA) NCTC 11939 nitroreductase assessed as fluorescent colonies after 24 hrs by fluorescence staining; outline: as §1
Enterococcus faecium = assay: Binding affinity to Enterococcus faecium NCTC 7171 nitroreductase assessed as fluorescent colonies after 24 hrs by fluorescence staining
Escherichia coli [10] = assay: Binding affinity to Escherichia coli NCTC 10418 aminopeptidase assessed as fluorescent colonies after 24 hrs by fluorescence staining
Outline: (§2)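 Substrate in 1-methyl-2-pyrrolidone was mixed into molten Columbia agar at 50 °C (final 100 mg/L). NCTC strains were subcultured on Columbia agar and suspended in 0.85% saline to 10⁸ CFU/mL by densitometer. Plates were spread for single colonies and incubated at 37 °C in air for 24 h. Colonies were viewed under UV light (365 nm) and fluorescence intensity and colour scored visually; growth was also scored.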

Serratia marcescens [11] = assay: Binding affinity to Serratia marcescens NCTC 10211 aminopeptidase assessed as fluorescent colonies after 24 hrs by fluorescence staining; outline: as §2
Pseudomonas aeruginosa [12] = assay: Binding affinity to Pseudomonas aeruginosa NCTC 10662 aminopeptidase assessed as fluorescent colonies after 24 hrs by fluorescence staining; outline: as §2
Morganella morganii [13] = assay: Binding affinity to Morganella morganii WS 462403 aminopeptidase assessed as fluorescent colonies after 24 hrs by fluorescence staining; outline: as §2
Enterobacter cloacae [14] = assay: Binding affinity to Enterobacter cloacae NCTC 11936 aminopeptidase assessed as fluorescent colonies after 24 hrs by fluorescence staining; outline: as §2
Providencia rettgeri [15] = assay: Binding affinity to Providencia rettgeri NCTC 7475 aminopeptidase assessed as fluorescent colonies after 24 hrs by fluorescence staining; outline: as §2

Row | Compound | Activity (Escherichia coli [1]) | Activity (Serratia marcescens [2]) | Activity (Enterococcus faecalis) | Activity (Streptococcus pyogenes) | Activity (Listeria monocytogenes) | Activity (Pseudomonas aeruginosa [3]) | Activity (Morganella morganii [4]) | Activity (Enterobacter cloacae [5]) | Activity (Providencia rettgeri [6]) | Activity [7] | Activity (Staphylococcus aureus [8]) | Activity (Staphylococcus aureus [9]) | Activity (Enterococcus faecium) | Activity (Escherichia coli [10]) | Activity (Serratia marcescens [11]) | Activity (Pseudomonas aeruginosa [12]) | Activity (Morganella morganii [13]) | Activity (Enterobacter cloacae [14]) | Activity (Providencia rettgeri [15])
1 | O=[N+]([O-])c1ccccc1-c1nc2ccccc2s1 | Active | Active | inactive | inactive | inactive | inactive | Active | Active | Active | Active | Active | Active | inactive | – | – | – | – | – | –
2 | O=[N+]([O-])c1ccc(Cl)cc1-c1nc2ccccc2o1 | Active | Active | inactive | inactive | inactive | Active | Active | Active | Active | inactive | Active | Active | inactive | – | – | – | – | – | –
3 | O=[N+]([O-])c1ccc(F)cc1-c1nc2ccccc2s1 | Active | Active | inactive | inactive | inactive | inactive | Active | Active | Active | inactive | Active | Active | inactive | – | – | – | – | – | –
4 | Cn1c(-c2ccccc2[N+](=O)[O-])nc2ccccc21 | inactive | inactive | inactive | inactive | inactive | inactive | Active | inactive | inactive | inactive | inactive | inactive | inactive | – | – | – | – | – | –
5 | O=[N+]([O-])c1ccccc1-c1nc2ccccc2o1 | Active | Active | inactive | inactive | inactive | Active | Active | Active | Active | Active | Active | Active | inactive | – | – | – | – | – | –
6 | NCCC(=O)Nc1ccccc1-c1nc2ccccc2s1 | – | – | – | – | – | – | – | – | – | – | – | – | – | Active | Active | Active | Active | inactive | inactive
7 | NCCC(=O)Nc1ccccc1-c1nc2ccccc2o1 | – | – | – | – | – | – | – | – | – | – | – | – | – | Active | Active | Active | Active | Active | Active
8 | C[C@H](N)C(=O)Nc1ccccc1-c1nc2ccccc2s1 | – | – | – | – | – | – | – | – | – | – | – | – | – | Active | Active | Active | Active | Active | Active
9 | C[C@H](N)C(=O)Nc1ccccc1-c1nc2ccccc2o1 | – | – | – | – | – | – | – | – | – | – | – | – | – | Active | Active | Active | Active | Active | Active
10 | Cn1c(-c2cc(Cl)ccc2[N+](=O)[O-])nc2ccccc21 | Active | Active | inactive | inactive | inactive | Active | Active | Active | Active | inactive | Active | Active | inactive | – | – | – | – | – | –
11 | O=[N+]([O-])c1ccc(F)cc1-c1nc2ccccc2o1 | Active | Active | inactive | inactive | inactive | inactive | Active | Active | Active | inactive | Active | Active | inactive | – | – | – | – | – | –
12 | COc1cc(-c2nc3ccccc3s2)c([N+](=O)[O-])cc1OC | Active | Active | inactive | inactive | inactive | Active | Active | Active | Active | Active | Active | Active | inactive | – | – | – | – | – | –
13 | O=[N+]([O-])c1ccc(Cl)cc1-c1nc2ccccc2s1 | Active | Active | inactive | inactive | inactive | Active | Active | Active | Active | inactive | Active | Active | inactive | – | – | – | – | – | –
14 | COc1cc(-c2nc3ccccc3o2)c([N+](=O)[O-])cc1OC | Active | Active | inactive | inactive | inactive | inactive | Active | Active | Active | inactive | Active | Active | inactive | – | – | – | – | – | –
